Results from ChEMBL document CHEMBL1649385, “Synthesis and in vitro anti-tumor activity of new oxadiazole thioglycosides” (Eur J Med Chem, 2011).
In brackets after ≈: the same amount, converted by molar mass.

Tests used:
[1] = Acute toxicity in po dosed albino Wistar rat assessed as mortality after 24 hrs; format: organism-based; conditions: in vivo
How it was run: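 Male Wistar albino rats (110–115 g) were acclimated for 7 days with pellet diet and water ad libitum. Compound in DMSO was given as a single oral gavage of 500 mg/kg body weight at a fixed 0.5 mL/rat, with eight rats per group. Controls received 0.5 mL DMSO. Mortality was recorded after 24 h.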

MCF7 = assay: Cytotoxicity against human MCF7 cells after 48 hrs by SRB assay; format: functional, cell-based; conditions: MCF7, 48 h
How it was run: (§1)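 SRB assay: cells seeded at 10⁴ cells/well and left 24 h to attach, then exposed to four concentrations of compound for 48 h at 37 °C, 5% CO₂. Cells fixed, washed and stained with sulforhodamine B; excess dye removed with acetic acid, bound dye taken up in Tris-EDTA and read on an ELISA reader. IC50 from surviving fraction versus concentration curves, relative to saline control.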

HepG2 = assay: Cytotoxicity against human HepG2 cells after 48 hrs by SRB assay; format: functional, cell-based; conditions: HepG2, 48 h; how it was run: as §1
[2] = Acute toxicity in albino Wistar rat assessed as mortality at 50 mg/kg, po after 24 hrs; format: organism-based; parameters: dose 50 mg/kg, route oral; conditions: in vivo, read-out: Activity

CC(=O)OC[C@H]1O[C@@H](Sc2nnc(-c3cn(-c4ccccc4)nc3CC(C)C)o2)[C@H](OC(C)=O)[C@@H](OC(C)=O)[C@@H]1OC(C)=O
LD50 at 24 h [1]: > 500 mg/kg | IC50 (MCF7): 7.1 µg/mL (≈ 11.3 µM) | IC50 (HepG2): 13.9 µg/mL (≈ 22 µM) | mortality at 24 h [2]: 25%

CSCSc1nnc(-c2cn(-c3ccccc3)nc2CC(C)C)o1
LD50 at 24 h [1]: > 500 mg/kg | IC50 (MCF7): 2.67 µg/mL (≈ 7.41 µM) | IC50 (HepG2): 4.62 µg/mL (≈ 12.8 µM) | mortality at 24 h [2]: 25%

CC(C)Cc1nn(-c2ccccc2)cc1-c1nnc(S)o1
LD50 at 24 h [1]: > 500 mg/kg | IC50 (MCF7): 17.9 µg/mL (≈ 59.6 µM) | IC50 (HepG2): 43.6 µg/mL (≈ 145 µM)

CC(=O)OC[C@@H]1O[C@H](Sc2nnc(C)c(=O)n2/N=C\c2cn(-c3ccccc3)nc2CC(C)C)[C@@H](OC(C)=O)[C@H](OC(C)=O)[C@H]1OC(C)=O
IC50 (MCF7): 20.2 µg/mL (≈ 29 µM) | IC50 (HepG2): 9.1 µg/mL (≈ 13 µM)

O=c1[nH]cc(F)c(=O)[nH]1 [FLUOROURACIL]
IC50 (HepG2): 25 µg/mL (≈ 192 µM)

CC/C(=C(\c1ccccc1)c1ccc(OCCN(C)C)cc1)c1ccccc1 [TAMOXIFEN]
IC50 (MCF7): 8.31 µg/mL (≈ 22.4 µM)
